Test results reported in PubChem BioAssay.
Records with an inconclusive call do not appear.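 Rule for the calls, unless noted: active = viability increase at or above a cutoff of the median across tested compounds plus 3 SD (cut at about 8.5% in these data, passing the limit was not always enough); inconclusive = some gains above the cutoff, reason not given; inactive = the rest.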

Experiments:
[1] = S. cerevisiae growth inhibition in permissive medium (OD615), pilot counter-assay for S. cerevisiae lifespan shortening project, permissive growth control (AID 705;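 active = growth inhibition above 25% in both replicates, a cutoff set 3 SD above the mean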); conditions: OD615, 24 h, at 10 µM, hits give high values
Method in brief: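 System: Engineered DeaD yeast | Buffer or medium: SC raffinose/galactose permissive medium | Incubation: Cells pre-grown 4 h, then 24 h compound exposure, 30 °C humidified | Measured by: Absorbance (optical density) at 615 nm | Read-out: Reduction in yeast growth (OD615)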

[2] = S. cerevisiae growth inhibition in restrictive medium, OD615, pilot screen, restrictive growth control, yeast lifespan reduction project (AID 706;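 active = growth inhibition above a set limit, 3 SD over mean compound inhibition, in both replicates, cut at about 43% in these data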;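 note: modified DeaD lifespan yeast strain shifted to restrictive glucose medium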); conditions: OD615, 48 h, at 10 µM, hits give high values
Method in brief: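 Material: modified S. cerevisiae; Medium: glucose-based CSMM-D restrictive medium; Compound dosing: one concentration, 10 µM final, 0.25% DMSO; Incubation: 48 h compound exposure at 30 °C; Measured by: OD615.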

[3] = doxorubicin toxicity protection in MRP-1 cells – H69AR cells, CellTiter-Glo, duplicate, MRP-1 activator project, pilot screen (AID 807); conditions: H69AR viability with doxorubicin, CellTiter-Glo luminescence; at 10 µM; hits give high values;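 note: compound pretreatment 18-22 h then 72 h combined with doxorubicin; 0% = doxorubicin alone and 100% = vehicle without doxorubicin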
[4] = viability of HCT116 without oncogenic beta-catenin – human colon tumor cells, pilot screen (AID 823;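 active = cell viability at or below a set limit in both duplicate runs, the limit being the all-compound median minus 4 SD, cut at about 23% in these data, passing the limit was not always enough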;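 note: 0% = wells killed by 20 µM Hyamine and 100% = untreated DMSO cell wells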); conditions: HCT116 beta-catenin knockout viability, CellTiter-Glo, 60 h; at 10 µM; hits give low values
[5] = viability of PTEN-null HCT116 cells – cell-based, HCT116 clonal line, CellTiter-Glo, pilot screen (AID 824;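 active = viability at or below 27.92% in each of two runs, the all-compound median minus 4 SD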;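 note: 0% = 20 µM Hyamine control and 100% = vehicle cell control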); conditions: HCT116 PTEN-deleted viability, 60 h, at 10 µM, hits give low values
[6] = RAM pathway blockade in budding yeast – dse1pr::URA3 reporter, 5-FOA selection, pilot screen (AID 869;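 active = inhibition over a set limit, the all-compound mean plus 3 SD, in both replicate runs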;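 note: 0% = DMSO wells with no growth and 100% = 10 µM 1-NA-PP1 with full growth; RAM network block rescues cells from 5-FOA so hits raise OD615 growth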); conditions: S. cerevisiae dse1pr::URA3 5-FOA growth, OD615, 2 d; at 10 µM; hits give high values; strain carries analog-sensitive mutant Cbk1 kinase
[7] = RAM signaling pathway blockade in yeast – S. cerevisiae, Pdr1DBD-CYC8 efflux-inhibited sensitized strain, primary screen (AID 1298;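 active = RAM network inhibition above 8.4% in each of two replicates, 3 SD over the compound average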;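 note: 0% = DMSO untreated cells without growth and 100% = 10 µM 1-NA-PP1 full growth; higher means more yeast growth rescued from 5-FOA killing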); conditions: S. cerevisiae cbk1-as DSE1-URA3 strain, 5-FOA growth OD615, 2 d; at 50 µM; hits give high values

Cc1[nH]c(=O)[nH]c(=O)c1S(=O)(=O)N1CCCC(C(=O)N2CCC(Cc3ccccc3)CC2)C1 (stereo unspecified)
inactive: growth inhibition [1] -7.81% | growth inhibition [2] -8.27% | viability increase [3] 0.94% | viability [4] 100% | viability [5] 101% | inhibition [6] 0.385% | RAM network inhibition [7] 3.66%

c1ccc(-n2cnnc2SCc2cn3ccccc3n2)cc1
inactive: growth inhibition [1] 5.34% | growth inhibition [2] 20.6% | viability increase [3] -4.4% | viability [4] 101% | viability [5] 95.6% | inhibition [6] 1.19% | RAM network inhibition [7] 7.66%

CCOc1ccc(C2c3c(oc4cc(C)c(C)cc4c3=O)C(=O)N2CCCN(C)C)cc1OC (stereo unspecified)
inactive: growth inhibition [1] -3.33% | growth inhibition [2] -1.7% | viability increase [3] -1.6% | viability [4] 108% | viability [5] 98% | inhibition [6] -0.13% | RAM network inhibition [7] -0.66%

Cn1c(C(=O)Nc2ccc3c(c2)OCCO3)cc2c(=O)n(C)c3ccccc3c21
inactive: growth inhibition [1] -14.2% | growth inhibition [2] -2.83% | viability increase [3] -7.31% | viability [4] 72.5% | viability [5] 64.3% | inhibition [6] 1.94% | RAM network inhibition [7] 4.95%

CC(C)C(NS(=O)(=O)c1ccc2c(c1)oc(=O)n2C)C(=O)N1CCN(c2ccccc2F)CC1 (stereo unspecified)
inactive: growth inhibition [1] -11% | growth inhibition [2] -9.9% | viability increase [3] -4.04% | viability [4] 86.9% | viability [5] 83.1% | inhibition [6] 1.75% | RAM network inhibition [7] 4.04%

Cc1ccc(N(CC(O)CN2CCCC2)S(=O)(=O)c2ccccc2)cc1 (stereo unspecified)
inactive: growth inhibition [1] -1.29% | growth inhibition [2] -3.1% | viability increase [3] -2.89% | viability [4] 94.2% | viability [5] 91.2% | inhibition [6] -0.105% | RAM network inhibition [7] 5.78%

O=C(Nc1ccc(N2CCOCC2)cc1)NC1CCCCC1
inactive: growth inhibition [1] -0.89% | growth inhibition [2] 1.07% | viability increase [3] -1.27% | viability [4] 103% | viability [5] 101% | inhibition [6] -0.22% | RAM network inhibition [7] 9.28%

Cc1cc(NC(=O)COn2nnc3ccc(Cl)cc32)no1
inactive: growth inhibition [1] -6.7% | growth inhibition [2] 1.51% | viability increase [3] 1.22% | viability [4] 94.3% | viability [5] 91.2% | inhibition [6] 0.535% | RAM network inhibition [7] 2.19%

O=C(Nc1ccccc1C(=O)NCc1ccco1)NC1CCCCC1
inactive: growth inhibition [1] -5.4% | growth inhibition [2] 6.01% | viability increase [3] -3.58% | viability [4] 93.1% | viability [5] 92.8% | inhibition [6] 0.79% | RAM network inhibition [7] 0.59%

Nc1cc(C(F)(F)F)ccc1C(=O)O
inactive: growth inhibition [1] 9.88% | growth inhibition [2] 9.9% | viability increase [3] -1.66% | viability [4] 97.3% | viability [5] 95.3% | inhibition [6] 0.43% | RAM network inhibition [7] 0.63%

COc1cc2ccccc2cc1-c1nnc(COc2ccccc2)o1
inactive: growth inhibition [1] -8.96% | growth inhibition [2] -14.4% | viability increase [3] -2.61% | viability [4] 98.2% | viability [5] 83.4% | inhibition [6] 4% | RAM network inhibition [7] 2.39%

CCS(=O)(=O)N1CCN(c2cccc(C)c2C)CC1
inactive: growth inhibition [1] -12.4% | growth inhibition [2] -5.41% | viability increase [3] -1.48% | viability [4] 97.5% | viability [5] 89.3% | inhibition [6] 2.35% | RAM network inhibition [7] 4.29%

COc1ccc(S(=O)(=O)N2CCC(C(=O)NCCC3=CCCCC3)CC2)cc1OC
inactive: growth inhibition [1] -5.45% | growth inhibition [2] -0.575% | viability increase [3] -0.8% | viability [4] 96.2% | viability [5] 96.9% | inhibition [6] 1.67% | RAM network inhibition [7] 4.24%

COc1ccc(OCC(=O)N(C)Cc2ccccc2)cc1
inactive: growth inhibition [1] -3.42% | growth inhibition [2] 1.48% | viability increase [3] -2.43% | viability [4] 96% | viability [5] 91.7% | inhibition [6] 0.72% | RAM network inhibition [7] 0.61%

CCOC(=O)C1CCN(C(=O)C2CCN(S(=O)(=O)c3cccc4cccnc34)CC2)CC1
inactive: growth inhibition [1] 4.06% | growth inhibition [2] 3.42% | viability increase [3] -1.75% | viability [4] 102% | viability [5] 97.6% | inhibition [6] 0.585% | RAM network inhibition [7] 1.1%

COc1ccc(C(=O)N2CCN(S(=O)(=O)c3ccc(C)cc3C)CC2)cc1OC
inactive: growth inhibition [1] -11.3% | growth inhibition [2] -13.3% | viability increase [3] 0.12% | viability [4] 93.2% | viability [5] 90.3% | inhibition [6] 1.12% | RAM network inhibition [7] 2.18%

O=C(Cn1nc(-c2ccc(Cl)cc2)ccc1=O)NCC1CCCO1 (stereo unspecified)
inactive: growth inhibition [1] -1.09% | growth inhibition [2] -10.1% | viability increase [3] -1.53% | viability [4] 92.5% | viability [5] 93.8% | inhibition [6] 1.24% | RAM network inhibition [7] 7.63%

O=C(O)c1c(F)c(F)c(F)c(F)c1-c1ccc(Cl)cc1
inactive: growth inhibition [1] -20% | growth inhibition [2] -19.6% | viability increase [3] -1.76% | viability [4] 98.9% | viability [5] 98.9% | inhibition [6] -0.105% | RAM network inhibition [7] 5.79%
